Experiments:
Type in all cases: functional
SN12C [1] = assay: Growth inhibition of human SN12C cells assessed as cell growth at 10 uM incubated for 48 hrs by sulforhodamine B assay relative to control; conditions: read-out: Activity
In short: (§1)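 Run in the standard NCI 60-cell-line screen. Cells were exposed to drug for two days, and the read-out was sulforhodamine B staining. Compound was tested at a single final concentration of 10 µM in every line, and results are reported as growth percent.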

[2] = Growth inhibition of human SNB19 cells assessed as cell growth at 10 uM incubated for 48 hrs by sulforhodamine B assay relative to control; conditions: SNB-19, 48 h, read-out: Activity; in short: as §1
Malme-3M = assay: Growth inhibition of human MALME-3M cells assessed as cell growth at 10 uM incubated for 48 hrs by sulforhodamine B assay relative to control; conditions: read-out: Activity; in short: as §1
SK-MEL-28 = assay: Growth inhibition of human SK-MEL-28 cells assessed as cell growth at 10 uM incubated for 48 hrs by sulforhodamine B assay relative to control; conditions: SK-MEL-28, 48 h, read-out: Activity; in short: as §1
[3] = Growth inhibition of human DU145 cells assessed as cell growth at 10 uM incubated for 48 hrs by sulforhodamine B assay relative to control; conditions: DU-145, 48 h, read-out: Activity; in short: as §1
[4] = Growth inhibition of human UO31 cells assessed as cell growth at 10 uM incubated for 48 hrs by sulforhodamine B assay relative to control; conditions: UO-31, 48 h, read-out: Activity
In short: (§2)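 NCI 60-cell line standard protocol, one-dose screen: single final concentration 10 µM, 2-day drug exposure, sulforhodamine B (SRB) endpoint; read-out is growth percent relative to untreated control.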

NCI-H322M = assay: Growth inhibition of human NCI-H322M cells assessed as cell growth at 10 uM incubated for 48 hrs by sulforhodamine B assay relative to control; conditions: read-out: Activity; in short: as §1
U-251 = assay: Growth inhibition of human U251 cells assessed as cell growth at 10 uM incubated for 48 hrs by sulforhodamine B assay relative to control; conditions: U-251, 48 h, read-out: Activity; in short: as §2
SR = assay: Growth inhibition of human SR cells assessed as cell growth at 10 uM incubated for 48 hrs by sulforhodamine B assay relative to control; conditions: read-out: Activity; in short: as §1
[5] = Growth inhibition of human IGROV1 cells assessed as cell growth at 10 uM incubated for 48 hrs by sulforhodamine B assay relative to control; conditions: IGROV-1, 48 h, read-out: Activity; in short: as §1
786-0 = assay: Growth inhibition of human 786-0 cells assessed as cell growth at 10 uM incubated for 48 hrs by sulforhodamine B assay relative to control; conditions: 786-0, 48 h, read-out: Activity; in short: as §1
K562 = assay: Growth inhibition of human K562 cells assessed as cell growth at 10 uM incubated for 48 hrs by sulforhodamine B assay relative to control; conditions: K562, 48 h, read-out: Activity; in short: as §1
NCI-H522 = assay: Growth inhibition of human NCI-H522 cells assessed as cell growth at 10 uM incubated for 48 hrs by sulforhodamine B assay relative to control; conditions: NCI-H522, 48 h, read-out: Activity; in short: as §1
[6] = Growth inhibition of human UACC62 cells incubated for 48 hrs by sulforhodamine B assay; conditions: UACC-62, 48 h
In short: (§3)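 Tested in the standard NCI 60-cell-line protocol with two-day drug exposure and a sulforhodamine B endpoint. Compounds were first screened at a single final concentration of 10 µM, reported as growth percent. They were then run as five 10-fold dilutions starting from a high concentration of 100 µM to give dose-response curves.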

MCF7 = assay: Growth inhibition of human MCF7 cells incubated for 48 hrs by sulforhodamine B assay; conditions: MCF7, 48 h
In short: (§4)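 NCI 60-cell-line panel, standard protocol. Cells exposed to compound for two days, growth read by sulforhodamine B staining. Tested at five 10-fold dilutions, top concentration 100 µM, to give dose-response curves.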

SK-MEL-2 = assay: Growth inhibition of human SK-MEL-2 cells incubated for 48 hrs by sulforhodamine B assay; conditions: SK-MEL-2, 48 h; in short: as §4
[7] = Growth inhibition of human RXF393 cells assessed as cell growth at 10 uM incubated for 48 hrs by sulforhodamine B assay relative to control; conditions: RXF 393, 48 h, read-out: Activity; in short: as §1
[8] = Growth inhibition of human MOLT4 cells incubated for 48 hrs by sulforhodamine B assay; conditions: MOLT-4, 48 h; in short: as §4
[9] = Growth inhibition of human HCT15 cells incubated for 48 hrs by sulforhodamine B assay; conditions: HCT-15, 48 h; in short: as §4
[10] = Growth inhibition of human SKOV3 cells incubated for 48 hrs by sulforhodamine B assay; conditions: SK-OV-3, 48 h; in short: as §3
[11] = Growth inhibition of human COLO205 cells incubated for 48 hrs by sulforhodamine B assay; conditions: COLO 205, 48 h; in short: as §4
NCI-H23 = assay: Growth inhibition of human NCI-H23 cells incubated for 48 hrs by sulforhodamine B assay; conditions: NCI-H23, 48 h; in short: as §4
[12] = Growth inhibition of human Hs 578T cells incubated for 48 hrs by sulforhodamine B assay
M14 = assay: Growth inhibition of human M14 cells incubated for 48 hrs by sulforhodamine B assay; conditions: M14, 48 h; in short: as §4
[13] = Growth inhibition of human OVCAR3 cells incubated for 48 hrs by sulforhodamine B assay; conditions: OVCAR-3, 48 h; in short: as §4
[14] = Growth inhibition of human BT549 cells incubated for 48 hrs by sulforhodamine B assay; conditions: BT-549, 48 h; in short: as §4
ACHN = assay: Growth inhibition of human ACHN cells incubated for 48 hrs by sulforhodamine B assay; in short: as §4
[15] = Growth inhibition of human TK10 cells incubated for 48 hrs by sulforhodamine B assay; conditions: TK-10, 48 h; in short: as §3
[16] = Growth inhibition of human UO31 cells incubated for 48 hrs by sulforhodamine B assay; conditions: UO-31, 48 h; in short: as §3
SN12C [17] = assay: Growth inhibition of human SN12C cells incubated for 48 hrs by sulforhodamine B assay; in short: as §3
[18] = read-out: pLC50 (the source's name) (converted)

SMILES: CC(C)[C@@]12C[C@@H](NC(=O)CF)[C@@](C)(O1)[C@@H]1CC[C@@H](C)[C@H]1[C@@H]2OC(=O)/C=C/c1ccccc1
- growth at 10 µM (SN12C [1]): 103%
- growth at 10 µM [2]: 104%
- growth at 10 µM (Malme-3M): 106%
- growth at 10 µM (SK-MEL-28): 110%
- growth at 10 µM [3]: 115%
- growth at 10 µM [4]: 91.1%
- growth at 10 µM (NCI-H322M): 97.4%
- growth at 10 µM (U-251): 106%
- growth at 10 µM (SR): 85.5%
- growth at 10 µM [5]: 103%
- growth at 10 µM (786-0): 97.3%
- growth at 10 µM (K562): 106%
- growth at 10 µM (NCI-H522): 103%

SMILES: CC(C)[C@@]12C[C@@H](NC(=O)CO)[C@@](C)(O1)[C@@H]1CC[C@@H](C)[C@H]1[C@@H]2OC(=O)/C=C/C1CCCCC1
- GI50 [6]: > 44.7 µM
- LC50 (lethal concentration, 50% net cell kill) [6]: > 44.7 µM
- TGI ([6]; read-out: pTGI (converted)): > 44.7 µM
- GI50 (MCF7): > 44.7 µM
- CC50 (MCF7; [18]): > 44.7 µM
- TGI (MCF7; read-out: pTGI (converted)): > 44.7 µM
- growth at 10 µM (SN12C [1]): 86.7%
- growth at 10 µM [2]: 103%
- growth at 10 µM (Malme-3M): 109%
- GI50 (SK-MEL-2): > 44.7 µM
- LC50 (SK-MEL-2): > 44.7 µM
- TGI (SK-MEL-2; read-out: pTGI (converted)): > 44.7 µM
- growth at 10 µM [7]: 95.4%
- growth at 10 µM (SK-MEL-28): 98.9%
- growth at 10 µM [3]: 116%
- GI50 [8]: > 44.7 µM
- LC50 [8]: > 44.7 µM
- TGI ([8]; read-out: pTGI (converted)): > 44.7 µM
- GI50 [9]: > 44.7 µM
- LC50 [9]: > 44.7 µM
- TGI ([9]; read-out: pTGI (converted)): > 44.7 µM
- growth at 10 µM [4]: 95.1%
- GI50 [10]: > 44.7 µM
- LC50 [10]: > 44.7 µM
- TGI ([10]; read-out: pTGI (converted)): > 44.7 µM
- growth at 10 µM (NCI-H322M): 97.7%
- growth at 10 µM (U-251): 98.1%
- growth at 10 µM (SR): 93.2%
- GI50 [11]: > 44.7 µM
- CC50 [11, 18]: > 44.7 µM
- TGI ([11]; read-out: pTGI (converted)): > 44.7 µM
- GI50 (NCI-H23): > 44.7 µM
- LC50 (NCI-H23): > 44.7 µM
- TGI (NCI-H23; read-out: pTGI (converted)): > 44.7 µM
- growth at 10 µM [5]: 103%
- GI50 ([12]; read-out: GI50): 6.17 µM
- GI50 ([12]; read-out: pGI50 (converted)): 6.17 µM
- CC50 [12, 18]: > 44.7 µM
- TGI ([12]; read-out: pTGI (converted)): 18.6 µM
- GI50 (M14): > 44.7 µM
- LC50 (M14): > 44.7 µM
- TGI (M14; read-out: pTGI (converted)): > 44.7 µM
- GI50 [13]: > 44.7 µM
- LC50 [13]: > 44.7 µM
- TGI ([13]; read-out: pTGI (converted)): > 44.7 µM
- growth at 10 µM (786-0): 100%
- GI50 [14]: > 44.7 µM
- CC50 [14, 18]: > 44.7 µM
- TGI ([14]; read-out: pTGI (converted)): > 44.7 µM
- growth at 10 µM (K562): 96.5%
- growth at 10 µM (NCI-H522): 88.8%
- GI50 (ACHN): 17 µM
- LC50 (concentration killing 50% of cells) (ACHN): > 44.7 µM
- TGI (ACHN; read-out: pTGI (converted)): > 44.7 µM
- GI50 [15]: > 44.7 µM
- CC50 [15, 18]: > 44.7 µM
- TGI ([15]; read-out: pTGI (converted)): > 44.7 µM
- GI50 [16]: 10 µM
- CC50 [16, 18]: > 44.7 µM
- TGI ([16]; read-out: pTGI (converted)): 30.2 µM
- GI50 (SN12C [17]): > 44.7 µM
- CC50 (SN12C [17]; [18]): > 44.7 µM
- TGI (SN12C [17]; read-out: pTGI (converted)): > 44.7 µM
